Assay outcomes deposited in PubChem BioAssay by several laboratories.
Rows were chosen to be rich in hits. Some 2.9% of all compounds tested hit in one or more screens of this group.
PfG6PD inh: PfG6PD (Plasmodium falciparum) enzyme inhibition | PfGluPho enzyme, NADPH resazurin-diaphorase fluorescence | inhibition, % at 20 µM | hit rate 0.78% among 350,000 | AID 504690;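 active means inhibition reaching at least a set limit at 20 µM in the primary screen, cut at about 59% in these data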
ZTA counter: blocks Epstein-Barr virus ZTA, an EBNA-1 counter-screen | ZTA-DNA binding, fluorescence polarization | inhibition, % at 11 µM | hit rate 0.15% among 320,000; in the data active means inhibition above about 33%
Target sequence (P03206 whole entry, looked up): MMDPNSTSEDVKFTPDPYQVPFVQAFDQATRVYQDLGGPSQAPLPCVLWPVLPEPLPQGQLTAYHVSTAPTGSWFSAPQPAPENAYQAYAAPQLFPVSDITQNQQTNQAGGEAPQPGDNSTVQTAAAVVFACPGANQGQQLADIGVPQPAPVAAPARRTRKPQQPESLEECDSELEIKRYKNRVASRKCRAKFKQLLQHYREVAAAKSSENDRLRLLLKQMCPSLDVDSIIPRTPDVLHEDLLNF
UBC13 inh: inhibitors of human UBC13 polyubiquitin chain formation. P61088. TR-FRET. inhibition, % at 20 µM. hit rate 0.47% among 330,000; in the data active means inhibition above about 45%, passing the limit was not always enough
Target sequence (P61088 whole entry, looked up): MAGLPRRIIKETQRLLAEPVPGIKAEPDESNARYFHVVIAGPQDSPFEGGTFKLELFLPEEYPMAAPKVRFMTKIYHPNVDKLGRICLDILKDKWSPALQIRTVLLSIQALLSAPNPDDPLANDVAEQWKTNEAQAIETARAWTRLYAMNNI
EBNA-1 inhibitor: blocks EBNA-1 binding to DNA | hit rate 0.34% among 300,000 | EBNA-1 DNA binding, fluorescence polarization | inhibition, % at 14.8 µM; in the data active means inhibition above about 28%
Apaf-1 inh: inhibitors of human Apaf-1 apoptosome. hit rate 0.71% among 330,000. inhibition, % at 20 µM. reconstituted apoptosome caspase-3 activity, DEVD-Rh110 fluorescence; active means inhibition of at least 40% at 20 µM
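Assay system – apoptosome proteins · Medium – Hepes buffer, pH 7.5 · Also added – cytochrome c with DEVD-Rh110 · Timing – 30 min compound preincubation, 50 min activation, room temperature · Detection – Rh110 fluorescence, excitation 480 nm, emission 540 nm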
M18AAP inhibitor: PfM18AAP enzyme inhibition; inhibition, % at 7.35 µM; recombinant PfM18AAP, H-Glu-NHMec fluorogenic cleavage; hit rate 1.2% among 290,000;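 active means inhibition above the campaign mean inhibition over all tested compounds plus 3 SD, cut at about 28% in these data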
Apaf-1 inh conf2: confirmation of Apaf-1 inhibitors; hit rate 25% among 1,800; reconstituted apoptosome, caspase-3 DEVD-Rh110 fluorescence; shares compounds with Apaf-1 inh; inhibition, % at 20 µM;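 active means mean inhibition of at least 40% at 20 µM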
Rh110 quench: Rh110 signal interference in Apaf-1 inhibitor counter-screen | shares compounds with Apaf-1 inh | Rh110 fluorescence interference, quenched caspase reaction | activation (fluorescence interference), % at 20 µM | 1,800 tested, under 10 active;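 active means signal rise of 40% or more at 20 µM, treated as a fluorescence artifact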
Apaf1 inh interf: counter-screen for Apaf-1 inhibitors: fluorescence interference, dose response. fluorescence interference counterscreen, Apaf-1 assay format. shares compounds with Apaf-1 inh. IC50, µM. 460 tested, under 10 active; call rule not given here
PfG6PD confirm: PfG6PD inhibition, single-dose confirmed. shares compounds with PfG6PD inh. recombinant PfGluPho, NADPH-diaphorase-resazurin fluorescence. inhibition, % at 20 µM. hit rate 34% among 2,400;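 active means inhibition of at least 50% at 20 µM in any single replicate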
Diaphorase 10uM: counter-screen for P. falciparum G6PD inhibitors: diaphorase inhibitors, oxidizers. shares compounds with PfG6PD inh. diaphorase-coupled resazurin reduction, fluorescence, NADPH 10 uM. inhibition, % at 20 µM. hit rate 39% among 820;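 active means average inhibition reaching 50% or more with the compound at 20 µM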;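 further: resorufin red fluorescence formed as diaphorase reduces resazurin using NADPH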
Diaphorase 30uM: inhibits diaphorase or oxidizes, flagging false PfG6PD hits. shares compounds with PfG6PD inh. Diaphorase/resazurin coupled assay, resorufin fluorescence, 30 uM NADPH. inhibition, % at 20 µM. hit rate 29% among 820;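 active means inhibition averaging 50% or more, tested at 20 µM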
Numbers stand for hits; n = inactive; u = inconclusive; x = not tested or not shown.

SMILES	PfG6PD inh	ZTA counter	UBC13 inh	EBNA-1 inhibitor	Apaf-1 inh	M18AAP inhibitor	Apaf-1 inh conf2	Rh110 quench	others
COc1ccc(N2C(=O)NC(=O)/C(=C/c3ccc([N+](=O)[O-])s3)C2=O)cc1	n	n	n	n	n	n	x	x
CCCCOCCCn1c(N)c(C(=O)OCCOC)c2nc3ccccc3nc21	n	n	n	n	65.9	n	n	n
CCCCCn1c(N)c(C(=O)NCc2cccs2)c2nc3ccccc3nc21	n	n	n	n	69.8	n	40.6	n	Apaf1 inh interf=n
COCCCn1c(N)c(C(=O)NCCC(C)C)c2nc3ccccc3nc21	n	n	n	n	90.6	n	52.1	n	Apaf1 inh interf=n
COc1cccc(N2C(=O)NC(=O)/C(=C/c3ccc([N+](=O)[O-])s3)C2=O)c1	82.7	n	n	n	n	n	x	x	PfG6PD confirm=n
Cc1ccc(/C=C2\C(=O)NC(=S)N(c3ccccc3F)C2=O)s1	66.0	n	x	n	x	n	x	x	PfG6PD confirm=55.9;Diaphorase 10uM=n;Diaphorase 30uM=n
COCCOC(=O)c1c(N)n(Cc2ccccc2)c2nc3ccccc3nc12	n	n	n	n	82.6	n	n	n
CC(=O)[C@@]1(O)CCC2C3CC=C4C[C@@H](O)CC[C@]4(C)C3CC[C@@]21C (some centres not stated)	n	x	n	x	n	x	x	x
COc1cc(C(c2c(C)[nH]n(-c3ccccc3)c2=O)c2c(C)[nH]n(-c3ccccc3)c2=O)cc(OC)c1OC	n	n	n	n	91.8	n	62.1	n	Apaf1 inh interf=n
CCC(C)N1C(=O)NC(=O)C2(Cc3c(ccc4ccccc34)N(C)C2)C1=O (configuration not stated)	n	n	n	n	64.8	n	n	n
NS(=O)(=O)c1nc[nH]c1[N+](=O)[O-]	n	x	x	x	x	x	x	x
Cc1cc(=O)oc2cc3c(cc12)CCCN3	n	n	n	n	n	n	x	x
COc1ccccc1N1CCN(Cc2cnc(-c3ccccc3)[nH]2)CC1	n	n	n	n	n	n	x	x
COC(=O)c1nc(-c2ccc3c(n2)C(=O)C(N)=C(OC)C3=O)c(N)c(-c2ccc(OC)c(OC)c2O)c1C	n	n	n	n	88.8	31.8	99.6	n	Apaf1 inh interf=n
N[C@@H](CCl)C(=O)O	n	n	n	n	n	x	x	x
COC(=O)C12OCC34C(CC5C(C)=C(O)C(=O)CC5(C)C3C(O)C1O)OC(=O)C(OC(=O)/C=C(\C)C(C)C)C24 (configuration not stated)	n	x	x	x	x	x	x	x
Nc1c(C(=O)NCCCc2ccccc2)c2nc3ccccc3nc2n1Cc1cccs1	n	n	n	n	83.8	n	n	n
CC(C)(C)C(O)C(Oc1ccc(Cl)cc1)n1cncn1 (configuration not stated)	n	n	n	n	n	n	x	x
COC(=O)C1=C(c2cccc(OCc3ccccc3)c2)C[C@@H]2CC[C@H]1N2C(=O)NCc1ccc(N(C)C)cc1	n	n	n	x	n	x	x	x
c1cc2c(cc1NC1=NCCO1)CCCC2	n	x	x	x	x	x	x	x
COc1ccccc1/C=N/N=C(/N)N[N+](=O)[O-]	n	n	n	n	n	n	x	x
Nc1c(C(=O)NCc2ccco2)c2nc3ccccc3nc2n1Cc1ccc(F)cc1	n	n	n	n	89.3	n	n	n
CCCCn1c(NC(=O)c2ccco2)c(C(=O)OCC)c2nc3ccccc3nc21	n	n	n	n	82.6	n	79.8	n	Apaf1 inh interf=n
CN(C)c1ccc(/C=C/c2cc[n+](C)c3ccccc23)cc1	n	x	x	x	x	n	x	x
CC(=O)C1CCC2C3C(N4CC4)CC4=CC(=O)CCC4(C)C3CCC12C (configuration not stated)	n	x	x	x	x	x	x	x
SMILES	PfG6PD inh	ZTA counter	UBC13 inh	EBNA-1 inhibitor	Apaf-1 inh	M18AAP inhibitor	Apaf-1 inh conf2	Rh110 quench	others
COc1ccc(Cn2c(N)c(C(=O)NCc3ccco3)c3nc4ccccc4nc32)cc1	n	n	n	n	66.9	n	n	n
CCC1(CCO)C(=O)NC(=S)NC1=O	n	x	x	x	x	x	x	x
CCCCn1c(NS(=O)(=O)c2ccc(C)cc2)c(C(=O)OCC)c2nc3ccccc3nc21	n	n	n	n	90.3	n	n	n
Cc1ccc(OC(=O)N(C)C[C@H]2OCc3cnnn3CCCC(=O)N([C@@H](C)CO)C[C@H]2C)cc1	n	x	x	x	x	x	x	x
CCCCn1c(N)c(C(=O)NCc2cccs2)c2nc3ccccc3nc21	n	n	n	n	85.0	n	n	n
CCOP(=S)(OCC)Oc1ccc2c(C)c(Cl)c(=O)oc2c1	n	x	x	x	x	x	x	x
Cn1c(=O)[nH]c2nncnc2c1=O	n	n	n	n	68.1	x	68.1	n	Apaf1 inh interf=n
CC(C)[C@@]1(NC(=O)[C@@H]2C=C3c4cccc5[nH]cc(c45)C[C@H]3N(C)C2)O[C@@]2(O)[C@@H]3CCCN3C(=O)[C@H](Cc3ccccc3)N2C1=O	x	x	x	x	x	n	x	x
CCOC(=O)c1c(N)n(Cc2ccco2)c2nc3ccccc3nc12	n	n	n	n	n	n	x	x
c1ccc2c(c1)-c1cccc3cccc-2c13	n	n	u	n	n	x	x	x
CCCCNC(=O)c1c(N)n(Cc2ccc3c(c2)OCO3)c2nc3ccccc3nc12	n	n	n	n	95.4	n	n	n
CCCOC(=O)c1c(N)n(Cc2cccs2)c2nc3ccccc3nc12	n	n	n	n	n	n	x	x
CSc1ccc(C(=O)C2CCCN(CCCn3cccn3)C2)cc1 (configuration not stated)	n	n	n	n	n	n	x	x
COC(=O)C(O)(c1c(C)[nH]n(-c2ccccc2)c1=O)C(F)(F)F (configuration not stated)	n	n	n	n	78.6	n	52.3	n	Apaf1 inh interf=n
CCn1nc(/C=C/c2ccccc2)nc2c(=O)n(C)c(=O)nc1-2	101.5	x	n	x	98.8	n	100.3	n	Apaf1 inh interf=n;PfG6PD confirm=76.1;Diaphorase 10uM=92.8;Diaphorase 30uM=98.5
COc1cc2c(cc1O)C[C@H]1NCCc3cc4c(c-2c31)OCO4	n	n	n	n	71.0	n	n	n
O=C(c1ccc2nc(-c3ccco3)c(-c3ccco3)nc2c1)N1CCC2(CC1)OCCO2	n	n	n	n	56.4	x	n	n
O=C(CCN1CC1)OCCOC(=O)CCN1CC1	n	x	x	x	x	x	x	x
